Experimental data from ChEMBL document CHEMBL1132424, “Design, synthesis, and evaluation of a novel sequence-selective epoxide-containing DNA cross-linking agent based on the pyrrolo[2, 1-c][1,4]benzodiazepine system” (J Med Chem, 1999).
pIC50: −log10 of the molar value.

Experiments:
A2780 [1] = test: In vitro cytotoxicity against. ovarian carcinoma cell line A2780cisR (cisplatin resistant counter part of A2780).; type: functional, cell-based, Homo sapiens
Method in brief: (§1)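 Cells seeded and left to attach overnight, then exposed in quadruplicate wells to compound (20 mM DMSO stock diluted in growth medium) at final 100 µM to 2.5 nM for 96 h at 37 °C. Cells fixed with 10% trichloroacetic acid, stained with 0.4% sulforhodamine B, absorbance read at 540 nm. IC50 from concentration versus percent absorbance of untreated wells.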

CH1 = test: In vitro cytotoxicity against ovarian carcinoma cell line CH1.; type: functional, cell-based, Homo sapiens; method in brief: as §1
SK-OV-3 = test: In vitro cytotoxicity against. ovarian carcinoma cell line SKOV-3.; type: functional, cell-based, Homo sapiens; method in brief: as §1
Nucleic Acid [2] = test: Effect on thermal denaturation temperature of CT-DNA after incubation for 4 hours with the compound; type: functional; settings: Bos taurus
Method in brief: (§2)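 Calf thymus duplex DNA (100 µM in phosphate) with PBD at 20 µM (1:5 PBD/DNA ratio), added from concentrated MeOH solution. Buffer was 10 mM sodium phosphate, 1 mM Na2EDTA, pH 7.00. Incubated at 37 °C for the stated time, then A260 read while heating 40-98 °C at 1 °C/min. Tm taken from d(A260)/dT maxima, MeOH-corrected. ΔTm = Tm(DNA+PBD) − Tm(DNA alone). Mean of three determinations.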

[3] = In vitro cytotoxicity against. ovarian carcinoma cell line CH1cisR (cisplatin resistant counter part of CH1).; type: functional, cell-based, Homo sapiens; method in brief: as §1
Nucleic Acid [4] = test: Effect on thermal denaturation temperature of CT-DNA after incubation for 0 hours with the compound; type: functional; settings: Bos taurus; method in brief: as §2
A2780 [5] = test: In vitro cytotoxicity against. ovarian carcinoma cell line A2780.; type: functional, cell-based, Homo sapiens; method in brief: as §1
Nucleic Acid [6] = test: Effect on thermal denaturation temperature of CT-DNA after incubation for 18 hours with the compound; type: functional; settings: Bos taurus; method in brief: as §2
Nucleic Acid [7] = test: Effect on thermal denaturation temperature of CT-DNA after incubation for 36 hours with the compound; type: functional; settings: Bos taurus; method in brief: as §2

Row | Compound | pIC50 (A2780 [1]; Homo sapiens, A2780) | pIC50 (CH1; Homo sapiens, CH1) | pIC50 (SK-OV-3; Homo sapiens, SK-OV-3) | ΔTm (Nucleic Acid [2]) [°C] | pIC50 ([3]; Homo sapiens, CH1cisR) | ΔTm (Nucleic Acid [4]) [°C] | pIC50 (A2780 [5]; Homo sapiens, A2780) | ΔTm (Nucleic Acid [6]) [°C] | ΔTm (Nucleic Acid [7]) [°C] | pIC50 (A2780 [1]; a2780) | pIC50 (CH1; ch1) | pIC50 (SK-OV-3; sk-ov-3) | pIC50 ([3]; ch1cisr) | pIC50 (A2780 [5]; a2780)
1 | C=CCOc1cc2c(cc1OC)C(=O)N1CCC[C@H]1C=N2 | 5.78 | 6.80 | 5.48 | 0.7 | 6.87 | 0.4 | 5.98 | 0.8 | – | – | – | – | – | –
2 | COc1cc2c(cc1OCC1CO1)N=C[C@@H]1CCCN1C2=O (some centres undefined) | 6.70 | 7.23 | 5.89 | 0.8 | 7.33 | 0.5 | 7.35 | 1.3 | 1.5 | – | – | – | – | –
3 | CISPLATIN | – | – | – | – | – | – | – | – | – | 5.21 | 7.54 | 5.38 | 6.77 | 6.80
4 | COc1cc2c(cc1OCCCOc1cc3c(cc1OC)C(=O)N1CCC[C@H]1C=N3)N=C[C@@H]1CCCN1C2=O [DSB-120] | 6.68 | 7.48 | 6.13 | 13.1 | 7.66 | 10.2 | 8.14 | 15.1 | – | – | – | – | – | –
5 | COc1cc2c(cc1O)N=C[C@@H]1CCCN1C2=O | – | – | – | 0.5 | – | 0.3 | – | 0.7 | 0.7 | – | – | – | – | –
